Data reported in ChEMBL document CHEMBL1135747, “Radiolabeling and in vivo behavior of copper-64-labeled cross-bridged cyclam ligands” (J Med Chem, 2002).

Experiments:
[1] = Partition coefficient (logP); assay type: physicochemical; settings: octanol/water
Summary of the method: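 Each ⁶⁴Cu complex was partitioned between octanol and water, shaken 1 h at room temperature, and 100 μL from each phase was counted. Log P is the log of the octanol/water count ratio, averaged over five samples.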

Rattus norvegicus [2] = organism: Rattus norvegicus; experiment: Distribution in rat blood after 24 hr postinjection; assay type: ADME, organism-based; settings: in vivo
Summary of the method: (§1)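 ⁶⁴Cu-labeled complexes, at NCA and CA levels, were diluted in saline and injected into mature female Sprague–Dawley rats (180–200 g; n = 4). Each rat received up to 0.2 mL carrying 22 μCi. Rats were sacrificed at set times after injection, including 24 h. Organs were excised, weighed and counted against a weighed, counted standard. Values are %ID/g and %ID/organ ± sd.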

Rattus norvegicus [3] = organism: Rattus norvegicus; experiment: Distribution in rat kidney 24 hr postinjection; assay type: ADME, organism-based; settings: in vivo; summary of the method: as §1
Rattus norvegicus [4] = organism: Rattus norvegicus; experiment: Distribution in rat liver after 24 hr postinjection; assay type: ADME, organism-based; settings: in vivo; summary of the method: as §1

logP [1]	Biodistribution (Rattus norvegicus [2])	Biodistribution (Rattus norvegicus [3])	Biodistribution (Rattus norvegicus [4])	Compound
-1.95	–	–	–	CCN(CC)C(=O)CN1CCCN2CCN(CCCN(CC(=O)N(CC)CC)CC2)CC1
–	0.23	0.097	0.7	Cu-1,4,8,11tetraaza-Cyclotetradecane-2,10-dione
–	0.21	0.21	0.49	Cu-(4,8,11-Tris-carboxymethyl-1,4,8,11tetraaza-cyclotetradec-1-yl)-acetic acid

The next lines start with the compound.

Compound	logP [1]	Biodistribution (Rattus norvegicus [2])	Biodistribution (Rattus norvegicus [3])	Biodistribution (Rattus norvegicus [4])
C1CNCCN2CCCNCCN(C1)CC2	-2.11	–	–	–
NC(=O)CCN1CCCN2CCN(CCC(N)=O)CCCN(CC1)CC2	-2.3	–	–	–
